In ChEMBL document CHEMBL1154414, “In vitro and in vivo activities of T-705 against arenavirus and bunyavirus infections” (Antimicrob Agents Chemother, 2007) one finds Activity, log10CCID50 and survival data, which are given here for 2 compounds.

Activity calls are given as the source filed them. No cut-off for these calls is given here.

In test [1] the test system is Pichinde virus. Description: Antiviral activity against Pichinde virus An 4763 infected Syrian golden hamster assessed as animals with detectable virus level in liver at 50 mg/kg, po twice daily for 7 days administered 72 hrs post viral-challenge measured on day 7 of viral infection. It is filed as functional. In outline: (§1)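 Hamsters (groups of 15, placebo 25-30) were dosed orally by gavage twice daily (drug suspended in 0.4% CMC) after bilateral intraperitoneal challenge with 65 PFU. Five per group were killed on day 7. Liver homogenate or serum was serially diluted onto triplicate B-SC-1 wells, CPE was read at 6-8 days, and the 50% endpoint was taken. Range was 2.8-9.5 log10 CCID50/0.1 g or 0.1 ml, with undetectable assigned <2.8.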

The subject of test [2] is Punta Toro virus. Description: Antiviral activity against 5000 PFU Punta Toro virus Adames infected C57BL/6 mouse assessed as mean serum ALT levels at 10 mg/kg, po twice daily administered 24 hrs post viral challenge measured on day 3 of viral infection. It is filed as functional. The procedure, abridged: (§2)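 C57BL/6 mice received subcutaneous PTV, then oral gavage twice daily for 5–7 days. T-705 was given in 0.4% CMC and ribavirin in saline. Five mice per group (10 placebo) were killed on day 3 or 4, and serum was collected. ALT activity was measured by kinetic assay. Three sham-infected mice set baselines.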

In test [3] the test system is Pichinde virus. Description: Antiviral activity against Pichinde virus An 4763 infected Syrian golden hamster assessed as mean serum ALT levels at 50 mg/kg, po twice daily for 7 days administered 24 hrs post viral-challenge measured on day 7 of viral infection. It is filed as functional. The procedure, abridged: (§3)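 Hamsters were challenged intraperitoneally (bilateral, 65 PFU) and given twice-daily oral gavage doses (0.4% CMC vehicle). Five per group were sacrificed on day 7 and serum was collected. Serum ALT activity was measured by kinetic assay. Three sham-infected animals set the baselines.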

Test [4] concerns Punta Toro virus. Description: Antiviral activity against 5000 PFU Punta Toro virus Adames infected C57BL/6 mouse assessed as mean serum ALT levels at 30 mg/kg, po twice daily administered 24 hrs post viral challenge measured on day 3 of viral infection. In kind it is functional. The procedure, abridged:
as §2

Test [5] deals with Pichinde virus. The test can be described thus: Antiviral activity against Pichinde virus An 4763 infected Syrian golden hamster assessed as animals with detectable virus level in liver at 40 mg/kg, po twice daily for 7 days administered 4 hrs before viral-challenge measured on day 7 of viral infection. In kind it is functional.
Test [6] deals with Punta Toro virus. The test can be described thus: Antiviral activity against 5000 PFU Punta Toro virus Adames infected C57BL/6 mouse assessed as mean day of death at 30 mg/kg, po twice daily for 5 days administered 24 hrs post viral challenge. In kind it is functional. The procedure, abridged:
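PTV was inoculated subcutaneously into mice in groups of 15 (25–30 placebo). Dosing was by oral gavage twice daily for 5–7 days, with T-705 suspended in 0.4% CMC and ribavirin in saline. Remaining animals were observed 21–28 days for survival and day of death. Test doses had first been checked for tolerance in uninfected animals.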

Test [7] has as its system Punta Toro virus. The test can be described thus: Antiviral activity against 50 PFU Punta Toro virus Adames infected C57BL/6 mouse assessed as animals with detectable virus level in liver at 10 mg/kg, po twice daily administered 24 hrs post viral challenge measured on day 3 of viral infection. In kind it is functional. In outline:
(§4)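 T-705 was suspended in 0.4% carboxymethylcellulose and given by oral gavage twice daily. Mice were infected subcutaneously with PTV. Five mice per group (10 placebo) were sacrificed on day 3 or 4. Liver homogenate or serum was serially diluted onto triplicate LLC-MK2 monolayers, and CPE was read at 6–8 days. The detection limit was 2.8 log10 CCID50 per 0.1 g liver or 0.1 ml serum.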

Test [8] has as its system Punta Toro virus. The test can be described thus: Antiviral activity against 500 PFU Punta Toro virus Adames infected C57BL/6 mouse assessed as animals with detectable virus level in serum at 30 mg/kg, po twice daily administered 24 hrs post viral challenge measured on day 3 of viral infection. It is filed as functional. In outline:
as §4

Test [9] has as its system Punta Toro virus. The test can be described thus: Antiviral activity against Punta Toro virus Adames infected Syrian golden hamster assessed as inhibition of liver damage at 30 mg/kg, po twice daily administered 4 hrs before viral challenge measured on day 4 of viral infection. It is filed as functional, organism-based. Also noted: dose 30 mg/kg. The procedure, abridged:
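Hamsters were challenged subcutaneously with 50 PFU and dosed twice daily by oral gavage in 0.4% CMC. Five per group were sacrificed on day 3 or 4. Livers were scored 0-4 for icterus, and serum ALT was measured by kinetic assay against three sham-infected baseline animals.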

Test [10] concerns Pichinde virus. The test can be described thus: Antiviral activity against Pichinde virus An 4763 infected Syrian golden hamster assessed as mean day of death at 40 mg/kg, po twice daily for 7 days administered 4 hrs before viral-challenge. It is filed as functional. The procedure, abridged:
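Groups of 15 hamsters (placebo 25-30) were challenged intraperitoneally (bilateral, 65 PFU) and dosed twice daily by oral gavage in 0.4% CMC for 5 to 7 days.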

Test [11] concerns Punta Toro virus. Description: Antiviral activity against 500 PFU Punta Toro virus Adames infected C57BL/6 mouse assessed as mean day of death at 30 mg/kg, po twice daily for 5 days administered 24 hrs post viral challenge. It is filed as functional. The procedure, abridged:
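Groups of 15 mice (25–30 placebo) were inoculated subcutaneously with PTV. Drug in 0.4% carboxymethylcellulose was given by oral gavage twice daily.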

Test [12] deals with Punta Toro virus. The test can be described thus: Antiviral activity against Punta Toro virus Adames infected Syrian golden hamster assessed as mean viral titer per 0.1 mL of serum at 30 mg/kg, po twice daily administered 4 hrs before viral challenge measured on day 4 of viral infection. In kind it is functional. In outline:
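Hamsters received twice-daily oral gavage doses (0.4% CMC) after subcutaneous challenge with 50 PFU. Five per group were killed on day 3 or 4. Liver homogenate or serum was serially diluted onto triplicate LLC-MK2 wells, CPE was read at 6-8 days, and the 50% endpoint was taken. Range was 2.8-9.5 log10 CCID50/0.1 g or 0.1 ml, with undetectable assigned <2.8.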

Test [13] deals with Punta Toro virus. Description: Antiviral activity against 50 PFU Punta Toro virus Adames infected C57BL/6 mouse assessed as animals with detectable virus level in serum at 10 mg/kg, po twice daily administered 24 hrs post viral challenge measured on day 3 of viral infection. In kind it is functional. In outline:
as §4

Test [14] concerns Pichinde virus. The test can be described thus: Antiviral activity against Pichinde virus An 4763 infected Syrian golden hamster assessed as animals with detectable virus level in serum at 50 mg/kg, po twice daily for 7 days administered 24 hrs post viral-challenge measured on day 7 of viral infection. In kind it is functional. In outline:
as §1

In test [15] the test system is Punta Toro virus. The test can be described thus: Antiviral activity against Punta Toro virus Adames infected Syrian golden hamster assessed as survival at 30 mg/kg, po twice daily for 6 days administered 4 hrs before viral challenge. It is filed as functional. The procedure, abridged:
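Hamsters (groups of 15, placebo 25-30) were challenged subcutaneously with 50 PFU and dosed twice daily by oral gavage in 0.4% CMC vehicle.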

For test [16], the system named is Punta Toro virus. The test can be described thus: Antiviral activity against 500 PFU Punta Toro virus Adames infected C57BL/6 mouse assessed as mean serum ALT levels at 30 mg/kg, po twice daily administered 24 hrs post viral challenge measured on day 3 of viral infection. In kind it is functional. In outline: as §2
The subject of test [17] is Pichinde virus. Description: Antiviral activity against Pichinde virus An 4763 infected Syrian golden hamster assessed as mean serum ALT levels at 20 mg/kg, po twice daily for 7 days administered 24 hrs post viral-challenge measured on day 7 of viral infection. In kind it is functional. The procedure, abridged:
as §3

The test system of test [18] is Punta Toro virus. The test can be described thus: Antiviral activity against 5000 PFU Punta Toro virus Adames infected C57BL/6 mouse assessed as mean viral titer per 0.1 mL of serum at 10 mg/kg, po twice daily administered 24 hrs post viral challenge measured on day 3 of viral infection. In kind it is functional. The procedure, abridged: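 Mice were infected subcutaneously with PTV and dosed by oral gavage twice daily; 5 per group (10 placebo) were killed on day 3 or 4. Liver homogenate or serum was serially diluted onto triplicate LLC-MK2 monolayers, and CPE was read 6–8 days later. 50% endpoints gave log10 CCID50 per 0.1 g liver or 0.1 ml serum. Detection range was 2.8–9.5; undetectable samples were assigned <2.8.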

On to `NC(=O)c1nc(F)cnc1O` [FAVIPIRAVIR], for which the Activity with Pichinde virus [1] worked out at 100%; with Punta Toro virus [2] it was 2274 IU/L; in the test with Pichinde virus [3] it was 61 IU/L; with Punta Toro virus [4] it was 521 IU/L; in the test with Pichinde virus [5], 20%; in the test on Punta Toro virus [6], 5 days. The Activity in the test on Punta Toro virus [7] was 0%; with Punta Toro virus [8], 80%; with Pichinde virus [10], 11 days; with Punta Toro virus [11], 5 days; with Punta Toro virus [13] it was 100%; with Pichinde virus [14] it was 80%. Also, the Activity in the test on Punta Toro virus [16] is reported as 900 IU/L; with Pichinde virus [17], 1583 IU/L. For the same compound, the outcome in the test on Punta Toro virus [9] was Active. The log10CCID50 in the test on Punta Toro virus [12] is recorded as less than 4.5; with Punta Toro virus [18] it was less than 5.2. Also, the survival at 30 mg/kg in the test with Punta Toro virus [15] (Punta Toro virus, Adames) is 90%.

Consider `NC(=O)c1ncn([C@@H]2O[C@H](CO)[C@@H](O)[C@H]2O)n1` [RIBAVIRIN], for which the Activity is 100% with Pichinde virus [1]; 1515 IU/L in the test with Punta Toro virus [2]; 26 IU/L in the test on Pichinde virus [3]; 1491 IU/L in the test on Punta Toro virus [4]; 20% in the test with Pichinde virus [5]; 5 days with Punta Toro virus [6]. In addition, the Activity in the test on Punta Toro virus [7] was 40%; in the test on Punta Toro virus [8], 80%; in the test on Pichinde virus [10] it was 11 days; with Punta Toro virus [11], 5.3 days; with Punta Toro virus [13], 60%; in the test on Pichinde virus [14], 40%. Further, the Activity is 70% with Punta Toro virus [15], 450 IU/L with Punta Toro virus [16] and 24 IU/L with Pichinde virus [17]. Moreover, in the test with Punta Toro virus [9], the outcome was Active. The figures for the log10CCID50 in the test on Punta Toro virus [12] and in the test with Punta Toro virus [18] were less than 2.8 and 5.9, respectively.
